Common to all, as to format: functional, cell-based
One experiment concerns A549. In words: Anticancer activity against human A549 cells after 72 hrs by sulforhodamine B assay. The following applies: A549, 72 h. For orientation: Sulforhodamine B stains cellular protein and so reports cell mass.
Another experiment concerns SK-OV-3. As to the kind of experiment: Anticancer activity against human SKOV3 cells after 72 hrs by sulforhodamine B assay. The following applies: SK-OV-3, 72 h. In a few lines:
(§1)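 Cells kept in RPMI 1640 with 10% FBS and passaged with trypsin-EDTA. Seeded at 1-2 × 10^4 cells/well and grown 24 h, then given compounds dissolved in culture medium, in triplicate. Exposure 48 h at 37 °C in 5% CO2. Fixed with cold 10% TCA, stained with 0.4% SRB in 1% acetic acid, dye solubilized in 10 mM Tris base (pH 10.5), absorbance read at 520 nm. IC50 is the concentration giving 50% inhibition.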

Another experiment relates to SK-MEL-2. In words: Anticancer activity against human SK-MEL-2 cells after 72 hrs by sulforhodamine B assay. The following applies: SK-MEL-2, 72 h. In a few lines: as §1
In another experiment the test system is XF498. In words: Anticancer activity against human XF498 cells after 72 hrs by sulforhodamine B assay. To be noted: XF498, 72 h. In short, it runs like this:
as §1

The next experiment concerns HCT-15. As to the kind of experiment: Anticancer activity against human HCT15 cells after 72 hrs by sulforhodamine B assay. To be noted: HCT-15, 72 h. In short, it runs like this:
as §1

Converted amounts (≈) assume the structure as drawn.

For `CC1CCN(C(=O)CCCC[C@@H](C)O[C@@H]2O[C@@H](C)[C@H](O[C@@H]3O[C@@H](C)[C@H](O)C[C@H]3O)C[C@H]2O[C@@H]2O[C@@H](C)[C@H](O)C[C@H]2O)CC1`, the IC50 in the experiment with A549 stood at 0.06 µg/mL (≈ 0.0971 µM); in the experiment with SK-OV-3, 0.03 µg/mL (≈ 0.0486 µM); in the experiment with SK-MEL-2 it was 0.03 µg/mL (≈ 0.0486 µM); in the experiment with XF498, 0.06 µg/mL (≈ 0.0971 µM); with HCT-15, 0.02 µg/mL (≈ 0.0324 µM).
As for `C[C@H](CCCCC(=O)Nc1cccc(Br)c1)O[C@@H]1O[C@@H](C)[C@H](O[C@@H]2O[C@@H](C)[C@H](O)C[C@H]2O)C[C@H]1O[C@@H]1O[C@@H](C)[C@H](O)C[C@H]1O`, the half-inhibitory concentration (IC50) with A549 was 0.07 µg/mL (≈ 0.101 µM); in the experiment with SK-OV-3 it was 0.07 µg/mL (≈ 0.101 µM); in the experiment on SK-MEL-2, 0.09 µg/mL (≈ 0.13 µM); with XF498, 0.05 µg/mL (≈ 0.0724 µM); in the experiment with HCT-15, 0.02 µg/mL (≈ 0.029 µM).
For `CCCCCC[C@H](CCCCCCCCCCC(=O)O)O[C@@H]1O[C@@H](C)[C@H](O[C@@H]2O[C@@H](C)[C@H](O)C[C@H]2O)C[C@H]1O`, the IC50 in the experiment on A549 worked out at 0.64 µg/mL (≈ 1.14 µM); in the experiment with SK-OV-3 it was 0.32 µg/mL (≈ 0.571 µM); in the experiment with SK-MEL-2, 0.33 µg/mL (≈ 0.588 µM); in the experiment with XF498 it was 0.43 µg/mL (≈ 0.767 µM); in the experiment with HCT-15 it was 0.53 µg/mL (≈ 0.945 µM).
For the compound `C[C@H](CCCCC1CO1)O[C@@H]1O[C@@H](C)[C@H](O[C@@H]2O[C@@H](C)[C@H](O)C[C@H]2O)C[C@H]1O[C@@H]1O[C@@H](C)[C@H](O)C[C@H]1O` (some centres undefined), the IC50 in the experiment with A549 came to 0.76 µg/mL (≈ 1.42 µM); with SK-OV-3, 0.14 µg/mL (≈ 0.262 µM); with SK-MEL-2 it was 0.65 µg/mL (≈ 1.22 µM); with XF498, 0.65 µg/mL (≈ 1.22 µM); in the experiment with HCT-15, 0.21 µg/mL (≈ 0.393 µM).
Consider `C[C@@H]1O[C@H]2O[C@@H](C)CCCCCCCCC(=O)O[C@@H]3C[C@@H](O)[C@@H](O[C@H]3C)O[C@@H]2C[C@H]1O`, for which the IC50 in the experiment with A549 worked out at 0.63 µg/mL (≈ 1.42 µM); in the experiment with SK-OV-3 it was 0.73 µg/mL (≈ 1.64 µM); with SK-MEL-2, 0.33 µg/mL (≈ 0.742 µM); with XF498, 0.34 µg/mL (≈ 0.765 µM); in the experiment on HCT-15, 0.65 µg/mL (≈ 1.46 µM).
For `CCCCCC[C@@H](C)O[C@@H]1O[C@@H](C)[C@H](O)C[C@H]1O[C@@H]1O[C@@H](C)[C@H](OC(=O)CCCC)C[C@H]1OC(=O)CCCC`, in that order: 0.78 µg/mL (≈ 1.4 µM), 0.73 µg/mL (≈ 1.31 µM), 0.43 µg/mL (≈ 0.77 µM), 0.45 µg/mL (≈ 0.805 µM) and 0.21 µg/mL (≈ 0.376 µM).
For `C[C@H](CCCCC(=O)NCc1ccco1)O[C@@H]1O[C@@H](C)[C@H](O[C@@H]2O[C@@H](C)[C@H](O)C[C@H]2O)C[C@H]1O[C@@H]1O[C@@H](C)[C@H](O)C[C@H]1O`, the half-maximal inhibitory concentration (IC50) in the experiment on A549 was 0.08 µg/mL (≈ 0.13 µM); in the experiment with SK-OV-3 it was 0.01 µg/mL (≈ 0.0162 µM); in the experiment on SK-MEL-2 it was 0.04 µg/mL (≈ 0.065 µM); with XF498, 0.07 µg/mL (≈ 0.114 µM); in the experiment on HCT-15, 0.06 µg/mL (≈ 0.0974 µM).
Regarding `C[C@H](CCCCCCN=[N+]=[N-])O[C@@H]1O[C@@H](C)[C@H](O[C@@H]2O[C@@H](C)[C@H](O)C[C@H]2O)C[C@H]1O[C@@H]1O[C@@H](C)[C@H](O)C[C@H]1O`, the IC50 in the experiment on A549 was 0.24 µg/mL (≈ 0.427 µM); in the experiment with SK-OV-3, 0.14 µg/mL (≈ 0.249 µM); with SK-MEL-2, 0.33 µg/mL (≈ 0.588 µM); with XF498, 0.43 µg/mL (≈ 0.766 µM); in the experiment with HCT-15 it was 0.14 µg/mL (≈ 0.249 µM).
As for `CCCCCC[C@H](CCCCCCCCCCC(=O)OC)O[C@@H]1O[C@@H](C)[C@H](O[C@@H]2O[C@@H](C)[C@H](O)C[C@H]2O)C[C@H]1O[C@@H]1O[C@@H](C)[C@H](O)C[C@H]1O`, the IC50 in the experiment with A549 stood at 0.12 µg/mL (≈ 0.17 µM); in the experiment on SK-OV-3, 0.24 µg/mL (≈ 0.34 µM); with SK-MEL-2, 0.32 µg/mL (≈ 0.454 µM); in the experiment on XF498, 0.32 µg/mL (≈ 0.454 µM); with HCT-15 it was 0.1 µg/mL (≈ 0.142 µM).
Regarding `C[C@H](CCCCC(=O)NCCCN1CCCC1=O)O[C@@H]1O[C@@H](C)[C@H](O)C[C@H]1O`, the IC50 in the experiment on A549 stood at 0.76 µg/mL (≈ 1.9 µM); in the experiment with SK-OV-3, 0.65 µg/mL (≈ 1.62 µM); in the experiment with SK-MEL-2, 0.33 µg/mL (≈ 0.824 µM); with XF498 it was 0.25 µg/mL (≈ 0.624 µM); with HCT-15, 0.54 µg/mL (≈ 1.35 µM).
Take `C[C@H](CCCCC(=O)OCc1cccc(Oc2ccccc2)c1)O[C@@H]1O[C@@H](C)[C@H](O)C[C@H]1O`: the concentration for half-maximal inhibition (IC50) with A549 was 0.24 µg/mL (≈ 0.523 µM); in the experiment on SK-OV-3 it was 0.54 µg/mL (≈ 1.18 µM); in the experiment with SK-MEL-2 it was 0.13 µg/mL (≈ 0.284 µM); with XF498, 0.52 µg/mL (≈ 1.13 µM); with HCT-15 it was 0.75 µg/mL (≈ 1.64 µM).
With `CCc1ccc(NC(=O)CCCC[C@@H](C)O[C@@H]2O[C@@H](C)[C@H](O)C[C@H]2O)cc1`, the IC50 is 0.34 µg/mL (≈ 0.896 µM) with A549; 0.24 µg/mL (≈ 0.632 µM) with SK-OV-3; 0.11 µg/mL (≈ 0.29 µM) in the experiment on SK-MEL-2; 0.25 µg/mL (≈ 0.659 µM) in the experiment with XF498; 0.2 µg/mL (≈ 0.527 µM) with HCT-15.
On to `C[C@@H]1CCCCCCCCC(=O)O[C@@H]2C[C@@H](O)[C@H](C)O[C@H]2O[C@@H]2C[C@@H](O)[C@H](C)O[C@H]2O1`, for which the IC50 with A549 is 0.57 µg/mL (≈ 1.28 µM); with SK-OV-3, 0.14 µg/mL (≈ 0.315 µM); in the experiment on SK-MEL-2, 0.44 µg/mL (≈ 0.99 µM); in the experiment on XF498, 0.43 µg/mL (≈ 0.967 µM); in the experiment with HCT-15 it was 0.54 µg/mL (≈ 1.21 µM).
For `COC(=O)CCCC[C@@H](C)O[C@@H]1O[C@@H](C)[C@H](O[C@@H]2O[C@@H](C)[C@H](O)C[C@H]2O)C[C@H]1O[C@@H]1O[C@@H](C)[C@H](O)C[C@H]1O`, in that order: 0.13 µg/mL (≈ 0.236 µM), 0.14 µg/mL (≈ 0.254 µM), 0.41 µg/mL (≈ 0.745 µM), 0.19 µg/mL (≈ 0.345 µM) and 0.21 µg/mL (≈ 0.381 µM).
On to `C=CCN1CCN(C(=O)CCCC[C@@H](C)O[C@@H]2O[C@@H](C)[C@H](O)C[C@H]2O)CC1`, for which the 50% inhibitory concentration (IC50) in the experiment on A549 turned out to be 0.54 µg/mL (≈ 1.4 µM); in the experiment with SK-OV-3 it was 0.32 µg/mL (≈ 0.832 µM); in the experiment on SK-MEL-2, 0.53 µg/mL (≈ 1.38 µM); in the experiment with XF498, 0.62 µg/mL (≈ 1.61 µM); in the experiment with HCT-15 it was 0.34 µg/mL (≈ 0.884 µM).
For `CCCCCCCCCCCCCCNC(=O)CCCC[C@@H](C)O[C@@H]1O[C@@H](C)[C@H](O)C[C@H]1O`, in that order: 0.16 µg/mL (≈ 0.339 µM), 0.24 µg/mL (≈ 0.509 µM), 0.11 µg/mL (≈ 0.233 µM), 0.42 µg/mL (≈ 0.89 µM) and 0.31 µg/mL (≈ 0.657 µM).
For `C=CCCCCOC(=O)CCCC[C@@H](C)O[C@@H]1O[C@@H](C)[C@H](O)C[C@H]1O`, in that order: 0.12 µg/mL (≈ 0.335 µM), 0.31 µg/mL (≈ 0.865 µM), 0.22 µg/mL (≈ 0.614 µM), 0.15 µg/mL (≈ 0.418 µM) and 0.12 µg/mL (≈ 0.335 µM).
On to `C[C@H](CCCCC(=O)O)O[C@@H]1O[C@@H](C)[C@H](O)C[C@H]1O` [DAUMONE], for which the IC50 with A549 came to 0.03 µg/mL (≈ 0.109 µM); in the experiment with SK-OV-3 it was 0.02 µg/mL (≈ 0.0724 µM); with SK-MEL-2, 0.07 µg/mL (≈ 0.253 µM); in the experiment with XF498 it was 0.09 µg/mL (≈ 0.326 µM); in the experiment with HCT-15, 0.05 µg/mL (≈ 0.181 µM).
Regarding `COc1cccc2c1C(=O)c1c(O)c3c(c(O)c1C2=O)C[C@@](O)(C(=O)CO)C[C@@H]3O[C@H]1C[C@H](N)[C@H](O)[C@H](C)O1` [DOXORUBICIN], the IC50 in the experiment with SK-OV-3 came out at 0.024 µg/mL (≈ 0.0442 µM); with SK-MEL-2 it was 0.015 µg/mL (≈ 0.0276 µM); in the experiment on XF498, 0.19 µg/mL (≈ 0.35 µM); in the experiment on HCT-15, 0.02 µg/mL (≈ 0.0368 µM).

What is called IC50 is the concentration at which inhibition is half-maximal. High values mean a need for much substance, low ones inhibition by little substance.

The record behind these values is ChEMBL document CHEMBL1153584 (Eur J Med Chem, 2009).
